Laboratory results from ChEMBL document CHEMBL4028903 (J Med Chem, 2017).
Calls of active or inactive are those of the source. The rule behind the calls is not given here.

Legend:
[1] = AUC in mouse at 10 mg/kg, po administered via gavage by LC-MS/MS analysis; format: ADME, organism-based; settings: in vivo
In short: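 Single oral dose given as a suspension in 0.5% methylcellulose, 0.5% Tween80 and 99% water. Doses were 10 mg/kg in mouse, 1 mg/kg in rat and 2 mg/kg in dog.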

[2] = Volume of distribution at steady state in rat at 3 mg/kg, iv by LC-MS/MS analysis; format: ADME, organism-based; settings: in vivo, read-out: Vdss
In short: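 Rats were dosed IV as a solution in 75% PEG300:25% D5W, or orally as a suspension in 0.5% methylcellulose, 0.5% Tween80 and 99% water.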

Rattus norvegicus [3] = experiment: In vivo agonist activity at FXR in po dosed Sprague-Dawley rat assessed as induction of BSEP mRNA level in liver administered as single dose after 7 hrs post dose by qPCR analysis; format: functional, organism-based
Rattus norvegicus [4] = experiment: In vivo agonist activity at FXR in po dosed Sprague-Dawley rat assessed as induction of SHP mRNA level in liver administered as single dose after 7 hrs post dose by qPCR analysis; format: functional, organism-based
Rattus norvegicus [5] = experiment: In vivo agonist activity at FXR in Sprague-Dawley rat assessed as induction of BSEP mRNA level in liver at 0.003 mg/kg, po qd for 14 days measured 7 hrs post last dose on day 14 by qPCR analysis; format: functional, organism-based
[6] = Drug uptake in Sprague-Dawley rat liver at 1 mg/kg, po qd administered via gavage measured 1 hr post last dose on day 14 by LC-MS/MS analysis; format: ADME, organism-based; settings: read-out: Drug uptake
In short: (§1)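 Drug concentration in liver was quantified from tissue homogenates, so these are total levels. Unbound liver concentration was not determined.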

[7] = Drug uptake in Sprague-Dawley rat liver at 0.3 mg/kg, po qd administered via gavage measured 7 hrs post last dose on day 14 by LC-MS/MS analysis; format: ADME, organism-based; settings: read-out: Drug uptake; in short: as §1
[8] = Drug uptake in Sprague-Dawley rat liver at 0.1 mg/kg, po qd administered via gavage measured 1 hr post last dose on day 14 by LC-MS/MS analysis; format: ADME, organism-based; settings: read-out: Drug uptake; in short: as §1
[9] = Drug uptake in Sprague-Dawley rat plasma at 0.1 mg/kg, po qd administered via gavage measured 1 hr post last dose on day 14 by LC-MS/MS analysis; format: ADME, organism-based
[10] = Drug uptake in Sprague-Dawley rat plasma at 0.03 mg/kg, po qd administered via gavage measured 1 hr post last dose on day 14 by LC-MS/MS analysis; format: ADME, organism-based
[11] = Drug uptake in Sprague-Dawley rat liver at 0.01 mg/kg, po qd administered via gavage measured 7 hrs post last dose on day 14 by LC-MS/MS analysis; format: ADME, organism-based; settings: read-out: Drug uptake; in short: as §1
[12] = Drug uptake in Sprague-Dawley rat liver at 0.003 mg/kg, po qd administered via gavage measured 7 hrs post last dose on day 14 by LC-MS/MS analysis; format: ADME, organism-based; settings: read-out: Drug uptake; in short: as §1
Rattus norvegicus [13] = experiment: Dose normalized AUC (0 to 24 hrs) in Sprague-Dawley rat at 0.03 mg/kg, po qd administered via gavage measured on day 1 by LC-MS/MS analysis; format: ADME, organism-based; settings: in vivo
Rattus norvegicus [14] = experiment: Dose normalized AUC (0 to 24 hrs) in Sprague-Dawley rat at 0.01 mg/kg, po qd administered via gavage measured on day 1 by LC-MS/MS analysis; format: ADME, organism-based; settings: in vivo
[15] = AUC (0 to 24 hrs) in Sprague-Dawley rat at 3 mg/kg, po qd administered via gavage measured on day 1 by LC-MS/MS analysis; format: ADME, organism-based; parameters: time < 24 hr, dose 3 mg/kg, route oral; settings: in vivo
[16] = AUC (0 to 24 hrs) in Sprague-Dawley rat at 0.3 mg/kg, po qd administered via gavage measured on day 11 by LC-MS/MS analysis; format: ADME, organism-based; parameters: dose 0.3 mg/kg, time < 24 hr, route oral; settings: in vivo
[17] = AUC (0 to 24 hrs) in Sprague-Dawley rat at 0.3 mg/kg, po qd administered via gavage measured on day 1 by LC-MS/MS analysis; format: ADME, organism-based; parameters: dose 0.3 mg/kg, time < 24 hr, route oral; settings: in vivo
[18] = AUC (0 to 24 hrs) in Sprague-Dawley rat at 0.003 mg/kg, po qd administered via gavage measured on day 11 by LC-MS/MS analysis; format: ADME, organism-based; parameters: time < 24 hr, dose 0.003 mg/kg, route oral; settings: in vivo
[19] = Cmax in Sprague-Dawley rat at 1 mg/kg, po qd administered via gavage measured on day 1 by LC-MS/MS analysis; format: ADME, organism-based; parameters: dose 1 mg/kg, route oral; settings: in vivo
[20] = Cmax in Sprague-Dawley rat at 0.3 mg/kg, po qd administered via gavage measured on day 11 by LC-MS/MS analysis; format: ADME, organism-based; parameters: dose 0.3 mg/kg, route oral; settings: in vivo
[21] = Cmax in Sprague-Dawley rat at 0.03 mg/kg, po qd administered via gavage measured on day 11 by LC-MS/MS analysis; format: ADME, organism-based; parameters: dose 0.03 mg/kg, route oral; settings: in vivo
[22] = Cmax in Sprague-Dawley rat at 0.01 mg/kg, po qd administered via gavage measured on day 11 by LC-MS/MS analysis; format: ADME, organism-based; parameters: dose 0.01 mg/kg, route oral; settings: in vivo
[23] = Protein binding in rat plasma at 0.01 to 0.05 mg/kg, po qd administered via gavage by LC-MS/MS analysis; format: ADME, organism-based; settings: read-out: PPB
[24] = Clearance in dog at 0.5 mg/kg, iv by LC-MS/MS analysis; format: ADME, organism-based, Canis lupus familiaris; settings: in vivo
In short: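 Single IV dose given as a solution. Mouse received 5 mg/kg in 75% PEG300:25% D5W. Dog received 0.5 mg/kg in 20% PEG300, 5% solutol and 75% carbonate buffer pH = 8.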

[25] = Oral bioavailability in dog at 2 mg/kg administered via gavage by LC-MS/MS analysis; format: ADME, organism-based, Canis lupus familiaris; settings: in vivo
In short: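 IV dosing used a solution in 75% PEG300:25% D5W for mouse and rat, and a solution in 20% PEG300, 5% solutol, 75% carbonate buffer pH 8 for dog. PO dosing used a suspension in 0.5% methylcellulose, 0.5% Tween80, 99% water for all three species.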

[26] = Protein binding in rat plasma at 3 mg/kg, iv or 1 mg/kg, po administered via gavage by LC-MS/MS analysis; format: ADME, organism-based; settings: read-out: PPB
[27] = Protein binding in dog plasma at 0.5 mg/kg, iv or 2 mg/kg, po administered via gavage by LC-MS/MS analysis; format: ADME, organism-based, Canis lupus familiaris; settings: read-out: PPB
[28] = Drug uptake in Sprague-Dawley rat liver at 3 mg/kg, po qd administered via gavage measured 1 hr post last dose on day 14 by LC-MS/MS analysis; format: ADME, organism-based; settings: read-out: Drug uptake; in short: as §1
[29] = Drug uptake in Sprague-Dawley rat plasma at 3 mg/kg, po qd administered via gavage measured 7 hrs post last dose on day 14 by LC-MS/MS analysis; format: ADME, organism-based
[30] = Drug uptake in Sprague-Dawley rat liver at 3 mg/kg, po qd administered via gavage measured 7 hrs post last dose on day 14 by LC-MS/MS analysis; format: ADME, organism-based; settings: read-out: Drug uptake; in short: as §1
Mus musculus = experiment: Drug metabolism in mouse assessed as taurine conjugated metabolite formation at 5 mg/kg, iv or 10 mg/kg, po administered via gavage by LC-MS/MS analysis; format: ADME, organism-based; settings: in vivo
Canis familiaris = experiment: Drug metabolism in dog assessed as glycine conjugated metabolite formation at 0.5 mg/kg, iv or 2 mg/kg, po administered via gavage by LC-MS/MS analysis; format: ADME, organism-based, Canis lupus familiaris; settings: in vivo
In short: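 Plasma samples were taken from the dog PK studies. The IV solution was 20% PEG300, 5% solutol and 75% carbonate buffer pH = 8. The PO suspension was 0.5% methylcellulose, 0.5% Tween80 and 99% water. Samples were screened for taurine- and glycine-conjugated metabolites and for the acylglucuronide.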

O=C(O)c1cc(F)c2nc(N3C4CCC3CC(OCc3c(-c5ccccc5OC(F)(F)F)noc3C3CC3)C4)sc2c1 (configuration not stated)
AUC [1]: 4.79 µM·h
Vd [2]: 0.72 L/kg
Activity (Rattus norvegicus [3]): Dose-dependent effect
Activity (Rattus norvegicus [4]): Dose-dependent effect
Activity (Rattus norvegicus [5]): Active
concentration at 1 h [6]: 159 nM
concentration at 7 h [7]: 92.8 nM
concentration at 1 h [8]: 27.4 nM
concentration at 1 h [9]: 3.95 nM
concentration at 1 h [10]: 1.29 nM
concentration at 7 h [11]: 5.18 nM
concentration at 7 h [12]: 2.3 nM
AUC/dose (Rattus norvegicus [13]): 503 nM·h
AUC/dose (Rattus norvegicus [14]): 443 nM·h
AUC(0-t) at 24 h [15]: 1.34 µM·h
AUC at 24 h [16]: 0.19 µM·h
AUC(0-t) at 24 h [17]: 0.117 µM·h
AUC at 24 h [18]: 0.002 µM·h
Cmax [19]: 39.3 nM
Cmax [20]: 14.8 nM
Cmax [21]: 1.9 nM
Cmax [22]: 0.79 nM
fraction unbound [23]: 0.001
clearance [24]: 1.5 mL/min/kg
bioavailability [25]: 10%
fraction unbound [26]: 0.001
fraction unbound [27]: 0.001
concentration at 1 h [28]: 872 nM
concentration at 7 h [29]: 115 nM
concentration at 7 h [30]: 640 nM
Drug metabolism (Mus musculus): Metabolite_Notdetected
Drug metabolism (Canis familiaris): Metabolite_Notdetected
